In assay [1] the target is cGMP-specific 3',5'-cyclic phosphodiesterase (Homo sapiens, UniProt O76074). The assay is described as follows: In vitro inhibitory concentration against human platelet Phosphodiesterase 5 was determined.
Assay [2] deals with cGMP-specific 3',5'-cyclic phosphodiesterase (Oryctolagus cuniculus). The experiment in a line: Rabbit Corpus Cavernosum functional assay at 30 nM to determine the efficacy of PDE5 inhibition activity.
A short description of assay [3]: In vitro selectivity ratio of PDE2 of Rat kidney to human platelet PDE5 was determined. The essentials:
(§1)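 Scintillation proximity PDE assay at room temperature, read by scintillation counting. Substrates: [³H]cGMP for PDE5 (sonicated human platelet homogenate) and PDE1 (bovine heart, with 1 µM calmodulin and 4 mM calcium). PDE2 (rat kidney cytosol, Mono-Q purified) used [³H]cAMP plus 1 µM nonradioactive cGMP. PDE6 was stripped from bovine rod outer segments and trypsin-activated. Blank subtracted; activity as percent of vehicle; ratio = IC50 other/IC50 PDE5.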

Assay [4] is described as follows: In vitro selectivity ratio of PDE6 of Bovine retina to human platelet PDE5 was determined. The essentials: as §1
The nature of assay [5]: In vitro selectivity ratio of Bovine Heart PDE1 to human platelet PDE5 was determined. The essentials: as §1
The nature of assay [6]: Selectivity ratio for Bovine retinal PDE6 and human platelet PDE5. A digest of the protocol:
as §1

Bounds are passed on as bounds.

In general, IC50 refers to the midpoint of a concentration-inhibition curve. Higher therefore signals weaker potency in that assay. Molecule `CCCOc1ccc(S(=O)(=O)N2CC[C@@H](N(C)C)C2)cc1-c1nc(O)c2cc3c(cc2n1)ncn3Cc1ccccc1` returned an IC50 in assay [1] of 1.1 nM. The molecule further displayed a Control relaxation in assay [2] of 110%. The IC50 ratio in assay [3] was more than 10000; in assay [4] it was 30; in assay [5], more than 10000.
As to `CCCOc1ccc(S(=O)(=O)N2CCN(CC)CC2)cc1-c1nc2cc3ncn(Cc4ccccc4Cl)c3cc2c(=O)[nH]1`, in assay [1], inhibition was half-maximal at 1.6 nM (IC50).
On to `CCCOc1ccc(C(N)=O)cc1-c1nc(O)c2cc3c(cc2n1)ncn3Cc1ccc(F)cc1`, for which the Control relaxation in assay [2] turned out to be 140%. The figures for the IC50 ratio in assay [3], in assay [4] and in assay [5] were more than 100000, 60 and more than 100000, respectively.
On to `CCCOc1ccc(S(=O)(=O)N2CC[C@@H](N(C)C)C2)cc1-c1nc2cc3ncn(Cc4ccc(F)cc4)c3cc2c(=O)[nH]1`, for which the IC50 in assay [1] is 0.2 nM. This molecule also came in with a Control relaxation in assay [2] of 120%. The IC50 ratio is more than 10000 in assay [3], 70 in assay [4] and more than 10000 in assay [5].
With `CCCOc1ccc(S(=O)(=O)N2CCN(CC)CC2)cc1-c1nc2cc3ncn(Cc4cccc(F)c4)c3cc2c(=O)[nH]1`, the IC50 in assay [1] was determined as 1.4 nM.
In assay [1], `CCCOc1ccc(S(=O)(=O)N2CCN(CC)CC2)cc1-c1nc(O)c2cc3c(cc2n1)ncn3Cc1cccc(OC)c1` had an IC50 of 1.1 nM. The Control relaxation in assay [2] worked out at 130%. For the same molecule, the results for the IC50 ratio in assay [3], in assay [4] and in assay [5] were 7000, 50 and more than 10000, respectively.
Regarding `CCCOc1ccc(S(N)(=O)=O)cc1-c1nc2cc3ncn(Cc4ccc(F)cc4)c3cc2c(=O)[nH]1`, in assay [1], it took 3.2 nM to reach half-maximal inhibition (IC50).
As for `CCCOc1ccc(S(=O)(=O)N2CC[C@H](N(C)C)C2)cc1-c1nc(O)c2cc3c(cc2n1)ncn3Cc1ccccc1`, half-maximal inhibition in assay [1] (IC50) required 27 nM. Also, the IC50 ratio in assay [6] is 3.
For the molecule `CCCOc1ccc(S(=O)(=O)N2CCN(CC)CC2)cc1-c1nc(O)c2cc3c(cc2n1)ncn3Cc1ccccc1Cl`, the Control relaxation in assay [2] is 90%. The IC50 ratio in assay [3] was more than 10000; in assay [4], 40; in assay [5], more than 10000.
With `CCCOc1ccc(S(=O)(=O)N2CCN(CC)CC2)cc1-c1nc(O)c2cc3c(cc2n1)ncn3Cc1ccc(F)cc1`, the IC50 in assay [1] worked out at 1.7 nM. For the same molecule, the Control relaxation in assay [2] worked out at 100%. Besides, the IC50 ratio in assay [3] was more than 10000; in assay [4], 80; in assay [5], more than 10000.
In turn, `CCCOc1ccc(S(=O)(=O)N2CCN(CC)CC2)cc1-c1nc(O)c2cc3c(cc2n1)ncn3Cc1ccccc1` gave an IC50 in assay [1] of 1.1 nM. Further, in assay [2], the Control relaxation was determined as 90%. Moreover, the IC50 ratio in assay [3] is more than 10000; in assay [4], 50; in assay [5] it was more than 10000.
Molecule `CCCOc1ccc(C(=O)N2CC[C@@H](N(C)C)C2)cc1-c1nc2cc3ncn(Cc4ccc(F)cc4)c3cc2c(=O)[nH]1` registered an IC50 in assay [1] of 40 nM.
`CCCOc1ccc(S(=O)(=O)N2CCN(CC)CC2)cc1-c1nc(O)c2cc3c(cc2n1)ncn3Cc1cccc(F)c1` gave a Control relaxation in assay [2] of 100%. In addition, the IC50 ratio in assay [3] is more than 10000; in assay [4] it was 80; in assay [5], more than 10000.
For `CCCOc1ccc(C(=O)N2CCN(CC)CC2)cc1-c1nc2cc3ncn(Cc4ccc(F)cc4)c3cc2c(=O)[nH]1`, in assay [1], the IC50 was found to be 35 nM.
`CCCOc1ccc(S(=O)(=O)N2CCN(C)CC2)cc1-c1nc(O)c2cc3c(cc2n1)ncn3Cc1ccccc1` displayed a Control relaxation in assay [2] of 120%. Also, the IC50 ratio is more than 10000 in assay [3], 20 in assay [4] and 3400 in assay [5].
The molecule `CCCOc1ccc(S(=O)(=O)N2CCN(C)CC2)cc1-c1nc2cc3ncn(Cc4ccc(F)cc4)c3cc2c(=O)[nH]1` showed an IC50 in assay [1] of 3.3 nM.
`CCCOc1ccc(S(=O)(=O)N2CC[C@@H](N(C)C)C2)cc1-c1nc(O)c2cc3c(cc2n1)ncn3Cc1ccc(Cl)cc1` showed an IC50 in assay [1] of 0.52 nM. Moreover, the IC50 ratio in assay [3] is more than 10000; in assay [4] it was 50; in assay [5] it was more than 10000.
Turning to `CCCOc1ccc(S(=O)(=O)N2CCN(CC)CC2)cc1-c1nc2cc3ncn(Cc4ccccc4OC)c3cc2c(=O)[nH]1`, half-maximal inhibition in assay [1] (IC50) was put at 0.62 nM.
With `CCCOc1ccc(S(N)(=O)=O)cc1-c1nc(O)c2cc3c(cc2n1)ncn3Cc1ccc(F)cc1`, the Control relaxation in assay [2] turned out to be 100%. Further, the figures for the IC50 ratio in assay [3], in assay [4] and in assay [5] were more than 10000, 20 and more than 10000, respectively.

The record behind these values is ChEMBL document CHEMBL1133451, “Optimization of substituted N-3-benzylimidazoquinazolinone sulfonamides as potent and selective PDE5 inhibitors” (J Med Chem, 2000).
